Data on 22 compounds can be found in ChEMBL document CHEMBL1158566, “The bisnaphthalimides as new active lead compounds against Plasmodium falciparum” (Bioorg Med Chem, 2010).

Assay [1] concerns Plasmodium falciparum. The experiment in a line: Antiplasmodial activity against chloroquine-sensitive Plasmodium falciparum 3D7 assessed as parasite-specific LDH release after 72 hrs by Malstat assay. Type of assay: functional, organism-based. The conditions noted are these: 3D7, 72 h. An outline of the steps: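 Synchronized 3D7 ring stages seeded at 1% parasitemia with compound (in H2O or DMSO) across 10 pM–100 µM. DMSO 0.5% served as negative control. Cultured 72 h in triplicate, then viability read as Plasmodium lactate dehydrogenase activity (Malstat). Each compound run two to four times. IC50 and standard deviation calculated.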
(In general: LDH in the medium is a marker of cell lysis.)

Assay [2] can be described thus: Cytotoxicity against mouse J774.1 cells after 48 hrs by alamar blue satining. It is filed as cell-based. The note with it: J774.1, 48 h. Put shortly: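 J774.1 macrophages at 1×10^5 cells/mL in phenol-red-free RPMI (10% FCS, 2 mM glutamine, 10 mM Hepes pH 7.2, 50 µM 2-mercaptoethanol, antibiotics) with increasing compound concentrations, 24 h at 37 °C, 5% CO2. AlamarBlue added to 10%, further 24 and 48 h incubation. Absorbance read at 540 nm against 630 nm reference. Final DMSO ≤1%, duplicates.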
Background: Alamar Blue is a resazurin reagent that responds to reducing activity.

In assay [3] the test system is Plasmodium falciparum. Kind of assay: Antiplasmodial activity against chloroquine-resistant Plasmodium falciparum Dd2 assessed as parasite-specific LDH release after 72 hrs by Malstat assay. It is filed as functional, organism-based. The note with it: Dd2, 72 h. An outline of the steps: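 P. falciparum asexual blood stages: synchronized ring-stage cultures at 1% parasitemia, exposed to compounds (in water or DMSO) over 10 pM–100 µM for 72 h in triplicate. 0.5% DMSO served as negative control. Viability was read as parasite lactate dehydrogenase activity (Malstat). Each compound was run two to four times, and IC50 with standard deviation was calculated.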

In assay [4] the test system is Plasmodium falciparum. Kind of assay: Antiplasmodial activity against blood stage forms of chloroquine-sensitive Plasmodium falciparum 3D7 assessed as dysfunctional intracellular membrane biosynthesis at IC50 after 72 hrs by electron microscopy. It is filed as functional, organism-based. An outline of the steps:
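Blood-stage P. falciparum cultured in vitro, exposed 72 h to compound or to 0.5 vol % DMSO control. Fixed in 1% glutaraldehyde/4% paraformaldehyde in PBS, post-fixed in 1% OsO4/1.5% K3[Fe(CN)6], uranyl acetate stained, ethanol-dehydrated and Epon-embedded. Ultrathin sections post-stained with 1% uranyl acetate and examined by transmission EM for intracellular membrane whirls.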

Molecules are shown by their SMILES. The source made the active and inactive calls. The rule behind the calls is not given here.

On to `C[N+](C)(CCCCCCCCCCCC[N+](C)(C)CCCN1C(=O)c2cccc3cccc(c23)C1=O)CCCN1C(=O)c2cccc3cccc(c23)C1=O`, for which the IC50 (commonly the concentration that gives 50% inhibition) in the assay with Plasmodium falciparum [1] was 219 nM; in assay [2], greater than 100 µM.
With `CC(C)(CN1C(=O)c2cccc3cccc(c23)C1=O)C[N+](C)(C)CCCCCCBr`, the IC50 in the assay with Plasmodium falciparum [3] was 0.89 µM; with Plasmodium falciparum [1] it was 430 nM; in assay [2] it was greater than 100 µM.
For the compound `C[N+](C)(CCCN1C(=O)c2cccc3cccc(c23)C1=O)CCC[N+](C)(C)CCCN1C(=O)c2cccc3cccc(c23)C1=O`, the IC50 in the assay on Plasmodium falciparum [1] was greater than 100000 nM; in assay [2] it was greater than 100 µM.
On to `CC(C)(CN1C(=O)c2cccc3cc([N+](=O)[O-])cc(c23)C1=O)C[N+](C)(C)CCCCCC[N+](C)(C)CC(C)(C)CN1C(=O)c2cccc3cc([N+](=O)[O-])cc(c23)C1=O`, for which the half-inhibitory concentration (IC50) with Plasmodium falciparum [1] was 660 nM; in assay [2] it was greater than 100 µM. The result in the assay with Plasmodium falciparum [4] was Active.
Take `C[N+](C)(CCCCCCCC[N+](C)(C)CCCN1C(=O)c2cccc3cccc(c23)C1=O)CCCN1C(=O)c2cccc3cccc(c23)C1=O`: the IC50 in the assay on Plasmodium falciparum [1] is 64 nM; in assay [2], greater than 100 µM.
In the same order, the values of `C[N+](C)(CCCCCCCCC[N+](C)(C)CCCN1C(=O)c2cccc3cccc(c23)C1=O)CCCN1C(=O)c2cccc3cccc(c23)C1=O` are 60 nM and greater than 100 µM.
Consider `C[N+](C)(CCCC[N+](C)(C)CCCN1C(=O)c2cccc3cccc(c23)C1=O)CCCN1C(=O)c2cccc3cccc(c23)C1=O`, for which the IC50 was greater than 100000 nM with Plasmodium falciparum [1] and greater than 100 µM in assay [2].
`CC(C)(CN1C(=O)c2cccc3c([N+](=O)[O-])ccc(c23)C1=O)C[N+](C)(C)CCCCCC[N+](C)(C)CC(C)(C)CN1C(=O)c2cccc3c([N+](=O)[O-])ccc(c23)C1=O`: the half-maximal inhibitory concentration (IC50) with Plasmodium falciparum [1] was 3480 nM; in assay [2] it was greater than 100 µM.
As to `CCC[N+](C)(C)CC(C)(C)CN1C(=O)c2cccc3cccc(c23)C1=O`, the IC50 was 8.11 µM in the assay on Plasmodium falciparum [3], 9810 nM in the assay on Plasmodium falciparum [1] and greater than 100 µM in assay [2].
As for `C[N+](C)(CCCCCCCCCC[N+](C)(C)CCCN1C(=O)c2cccc3cccc(c23)C1=O)CCCN1C(=O)c2cccc3cccc(c23)C1=O`, the concentration for half-maximal inhibition (IC50) was 145 nM in the assay with Plasmodium falciparum [1] and greater than 100 µM in assay [2].
Consider `C[N+](C)(CCCCCCC[N+](C)(C)CCCN1C(=O)c2cccc3cccc(c23)C1=O)CCCN1C(=O)c2cccc3cccc(c23)C1=O`, for which the values for the IC50 (with Plasmodium falciparum [1]; in assay [2]) were 510 nM and greater than 100 µM, respectively.
For `CC(C)(CN1C(=O)c2cccc3cccc(c23)C1=O)C[N+](C)(C)CCCCCC[N+](C)(C)CC(C)(C)CN1C(=O)c2cccc3cccc(c23)C1=O`, the IC50 was 800 nM in the assay on Plasmodium falciparum [1] and greater than 100 µM in assay [2].
As to `C[N+](C)(C)CCCCCCCCCCCC[N+](C)(C)C`, the half-maximal inhibitory concentration (IC50) in the assay on Plasmodium falciparum [1] was 395 nM; in assay [2] it was greater than 100 µM.
For `CC(C)(CN1C(=O)c2cccc3cc(N)cc(c23)C1=O)C[N+](C)(C)CCCCCC[N+](C)(C)CC(C)(C)CN1C(=O)c2cccc3cc(N)cc(c23)C1=O`, the half-maximal inhibitory concentration (IC50) is 22600 nM in the assay with Plasmodium falciparum [1] and greater than 100 µM in assay [2].
In the case of `CC(C)(CN1C(=O)c2cccc3c(N)ccc(c23)C1=O)C[N+](C)(C)CCCCCC[N+](C)(C)CC(C)(C)CN1C(=O)c2cccc3c(N)ccc(c23)C1=O`, the half-maximal inhibitory concentration (IC50) is 7.39 µM with Plasmodium falciparum [3], 6760 nM in the assay with Plasmodium falciparum [1] and greater than 100 µM in assay [2].
Take `CN(C)CCCN1C(=O)c2cccc3cccc(c23)C1=O`: the results for the 50% inhibitory concentration (IC50) (with Plasmodium falciparum [1]; in assay [2]) were greater than 100000 nM and greater than 100 µM, respectively.
In the same order, the values of `C[N+](C)(C)CCCCCC[N+](C)(C)C` [HEXAMETHONIUM BROMIDE] are greater than 100000 nM and greater than 100 µM.
`C[N+](C)(CCCCC[N+](C)(C)CCCN1C(=O)c2cccc3cccc(c23)C1=O)CCCN1C(=O)c2cccc3cccc(c23)C1=O`: the half-inhibitory concentration (IC50) in the assay with Plasmodium falciparum [1] is greater than 100000 nM; in assay [2], greater than 100 µM.
Take `C[N+](C)(C)CCCCCCCCCC[N+](C)(C)C` [DECAMETHONIUM BROMIDE]: the IC50 was 911 nM in the assay with Plasmodium falciparum [1] and greater than 100 µM in assay [2].
`C[N+](C)(CCCCCCCCCCC[N+](C)(C)CCCN1C(=O)c2cccc3cccc(c23)C1=O)CCCN1C(=O)c2cccc3cccc(c23)C1=O`: the half-inhibitory concentration (IC50) was 170 nM with Plasmodium falciparum [1] and greater than 100 µM in assay [2].
Turning to `CC(C)(CN1C(=O)c2cccc3cccc(c23)C1=O)C[N+](C)(C)CCCCCC[N+](C)(C)CCCN1C(=O)c2cccc3cccc(c23)C1=O`, the IC50 in the assay on Plasmodium falciparum [1] was 400 nM; in assay [2], greater than 100 µM. The result in the assay with Plasmodium falciparum [4] was Active.
Turning to `C[N+](C)(CCCCCC[N+](C)(C)CCCN1C(=O)c2cccc3cccc(c23)C1=O)CCCN1C(=O)c2cccc3cccc(c23)C1=O`, the values for the IC50 (in the assay with Plasmodium falciparum [1]; in assay [2]) were 7990 nM and greater than 100 µM, respectively.
